1 compound from ChEMBL document CHEMBL3272325, “Structure-activity relationships of dimeric Catharanthus alkaloids. 1. Deacetylvinblastine amide (vindesine) sulfate” (J Med Chem, 1978) can be followed below.

For one data set, the system named is Gallus gallus. In words: Neurotoxicity in iv dosed chicken assessed as neuromuscular disturbance by measuring loss of balance. Conditions: in vivo. The data set is classed as organism-based.
The test system of data set [1] is P388. In words: Antitumor activity against mouse P388 cells allografted in mouse assessed as increase in life span at 0.10 mg/kg/day, ip administered from day 1 to day 9 relative to untreated control. The data set is classed as functional. Conditions: route intraperitoneal. A digest of the protocol: (§1)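 P388 ascites implanted ip in mice, 10 animals per group. Sulfate salts given ip either daily on days 1-9 or as a single dose on day 1. Median life span was calculated using all deaths and survivors. Percent increase in life span was taken over untreated controls. The highest nontoxic dose was noted.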

Data set [2] deals with B16. In words: Antitumor activity against mouse B16 cells allografted in B6D2F1 mouse assessed as increase in life span at 3 mg/kg/day, ip administered on day 1, 5 and 9 measured for 56 days relative to untreated control. The class given is functional. Conditions: route intraperitoneal. A digest of the protocol:
(§2)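 Male B6D2F1 mice implanted ip on day 0 with 0.25 mL of a 20% (w/v) B16 melanoma brei. Alkaloid sulfate salts given ip on days 1, 5, 9 or on days 5, 9, 13, groups of 10, against 30 untreated controls. Read-outs: median survival time with range of individual deaths, and percent increase in life span, with survivors counted on day 56.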

The nature of data set [3]: Toxicity in ip dosed mouse allografted with mouse p388 cells after 1 day. The class given is organism-based. Conditions: in vivo, read-out: MNTD. The method in brief: as §1
Data set [4] deals with B16. In words: Antitumor activity against mouse B16 cells allografted in B6D2F1 mouse assessed as increase in life span at 3 mg/kg/day, ip administered on day 5, 9 and 13 measured for 56 days relative to untreated control. The class given is functional. The note with it: route intraperitoneal. The method in brief: as §2
The subject of data set [5] is B16. In words: Antitumor activity against mouse B16 cells allografted in B6D2F1 mouse assessed as increase in life span at 1.8 mg/kg/day, ip administered on day 5, 9 and 13 measured for 56 days relative to untreated control. The class given is functional. The note with it: route intraperitoneal. The method in brief:
as §2

Data set [6] relates to B16. In words: Antitumor activity against mouse B16 cells allografted in C57Bl/6 mouse assessed as mean survival time at 0.9 mg/kg/day, ip administered on day 5, 9 and 13 (reference value: 21.5 days). Conditions: route intraperitoneal.
Data set [7] relates to P388. Put plainly: Antitumor activity against mouse P388 cells allografted in mouse assessed as increase in life span at 0.27 mg/kg/day, ip administered from day 1 to day 9 relative to untreated control. The data set is classed as functional. The note with it: route intraperitoneal. A digest of the protocol: as §1
Data set [8] can be described thus: Antitumor activity against mouse Ridgeway osteogenic sarcoma cells allografted in mouse at 0.2 to 0.3 mg/kg/day, ip. The class given is functional. Conditions: route intraperitoneal. A digest of the protocol: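 Ridgeway osteogenic sarcoma and Gardner lymphosarcoma in mice, with sulfate salts given ip daily on days 1-9. Tumor growth inhibition versus controls scored in bands: +++ = 75-100%, ++ = 50-75%, ± = under 25%.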

The test system of data set [9] is B16. Put plainly: Antitumor activity against mouse B16 cells allografted in C57Bl/6 mouse assessed as increase in life span at 0.9 mg/kg/day, ip administered on day 5, 9 and 13 measured for 61 days relative to control. The data set is classed as functional. The note with it: route intraperitoneal. A digest of the protocol:
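C57BL/6 mice implanted ip with 0.5 mL of B16 melanoma brei. Alkaloid sulfate salts given ip on days 1, 5, 9 or on days 5, 9, 13. Percent increase in life span measured against controls; experiment ended at 61 days.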

The subject of data set [10] is B16. Put plainly: Antitumor activity against mouse B16 cells allografted in B6D2F1 mouse assessed as increase in life span at 0.648 mg/kg/day, ip administered on day 1, 5 and 9 measured for 56 days relative to untreated control. The data set is classed as functional. Conditions: route intraperitoneal. The method in brief:
as §2

For data set [11], the system named is B16. Put plainly: Antitumor activity against mouse B16 cells allografted in B6D2F1 mouse assessed as increase in life span at 1.8 mg/kg/day, ip administered on day 1, 5 and 9 measured for 56 days relative to untreated control. The data set is classed as functional. The note with it: route intraperitoneal. The method in brief:
as §2

In data set [12] the test system is B16. Put plainly: Antitumor activity against mouse B16 cells allografted in B6D2F1 mouse assessed as increase in life span at 0.648 mg/kg/day, ip administered on day 5, 9 and 13 measured for 56 days relative to untreated control. The data set is classed as functional. The note with it: route intraperitoneal. The method in brief: as §2
Data set [13] relates to P388. In words: Antitumor activity against mouse P388 cells allografted in mouse assessed as increase in life span at 9 mg/kg/day, ip after 1 day. The class given is functional. The note with it: 24 h, route intraperitoneal. The method in brief:
as §1

For data set [14], the system named is B16. In words: Antitumor activity against mouse B16 cells allografted in C57Bl/6 mouse assessed as mean survival time at 0.9 mg/kg/day, ip administered on day 1, 5 and 9 (reference value: 24.6 days). The class given is functional. The note with it: route intraperitoneal.
For data set [15], the system named is Friend murine leukemia virus. In words: Antimicrobial activity against Friend leukemia virus infected in mouse assessed as inhibition of spleen enlargement at 0.2 mg/kg/day, iv for 10 days relative to untreated control. The data set is classed as functional. The note with it: 240 h. A digest of the protocol: (§3)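 DBA/2 mice bearing Friend leukemia virus were dosed iv for 10 days. Spleen enlargement was compared with untreated controls.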

Data set [16] deals with Friend murine leukemia virus. In words: Antimicrobial activity against Friend leukemia virus infected in mouse assessed as inhibition of spleen enlargement at 0.25 mg/kg/day, iv for 10 days relative to untreated control. The data set is classed as functional. The note with it: 240 h. A digest of the protocol:
as §3

Data set [17] concerns B16. Put plainly: Antitumor activity against mouse B16 cells allografted in B6D2F1 mouse assessed as increase in life span at 1.08 mg/kg/day, ip administered on day 1, 5 and 9 measured for 56 days relative to untreated control. The data set is classed as functional. The note with it: route intraperitoneal. The method in brief: as §2
The nature of data set [18]: Acute toxicity in ip dosed mouse. Conditions: in vivo. The class given is organism-based.
The nature of data set [19]: Toxicity in ip dosed mouse allografted with mouse p388 cells administered from day 1 to day 9. The note with it: in vivo, read-out: MNTD. The class given is organism-based. A digest of the protocol:
as §1

As for `CC[C@]1(O)C[C@@H]2CN(CCc3c([nH]c4ccccc34)[C@@](C(=O)OC)(c3cc4c(cc3OC)N(C)[C@H]3[C@@](O)(C(N)=O)[C@H](O)[C@]5(CC)C=CCN6CC[C@]43[C@@H]65)C2)C1.O=S(=O)(O)O` [VINDESINE SULFATE], in the data set on Gallus gallus, the Activity result is listed as “Non-toxic”. Also, the ILS at 0.1 mg/kg/day in the data set on P388 [1] was determined as 109%. The ILS at 3 mg/kg/day in the data set with B16 [2] was determined as 138%; with B16 [4], 48%. Besides, the MTD at 24 h in data set [3] worked out at 13.5 mg/kg/day. Besides, the ILS at 1.8 mg/kg/day in the data set on B16 [5] was 90%; in the data set with B16 [11] it was 142%. Besides, the MST in the data set on B16 [6] amounted to 38.3 days; with B16 [14] it was 39.3 days. Further, the ILS at 0.27 mg/kg/day in the data set on P388 [7] amounted to 172%. The compound also registered a TGI in data set [8] of 75%. Moreover, in the data set with B16 [9], the ILS at 0.9 mg/kg/day turned out to be 78%. In addition, the ILS at 0.648 mg/kg/day with B16 [10] worked out at 75%; with B16 [12] it was 35%. For the same compound, the ILS at 9 mg/kg/day in the data set on P388 [13] was 190%. Also, in data set [15], the inhibition in vivo at 0.2 mg/kg/day worked out at 80%. In addition, the inhibition in vivo at 0.25 mg/kg/day in data set [16] was 90%. In the data set on B16 [17], the ILS at 1.08 mg/kg/day is 110%. For the same compound, the LD50 in [18] is 6.3 mg/kg. Also, in [19], the MTD was found to be 0.9 mg/kg/day.
